In ChEMBL document CHEMBL1135709, “2,6-Di(omega-aminoalkyl)-2,5,6,7-tetrahydropyrazolo[3,4,5-mn]pyrimido[5,6,1-de]acridine-5,7-diones: novel, potent, cytotoxic, and DNA-binding agents” (J Med Chem, 2002):

What was measured:
[1] = test system: 786-0; experiment: Percent growth of NCI cell line, renal: 786-0 exposed for 48 hr at 10e-4 concentration; format: functional, Homo sapiens
Procedure, shortened: (§1)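 NCI panel cell lines exposed 48 h to 10^-8, 10^-6 and 10^-4 M drug; read-out is percent growth at each concentration.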

[2] = test system: 786-0; experiment: Percent growth of NCI cell line, renal: 786-0 exposed for 48 hr at 10e-6 concentration; format: functional, Homo sapiens; procedure, shortened: as §1
[3] = test system: 786-0; experiment: Percent growth of NCI cell line, renal: 786-0 exposed for 48 hr at 10e-8 concentration; format: functional, Homo sapiens; procedure, shortened: as §1
[4] = test system: Calf thymus DNA; experiment: CT-DNA binding required to produce a 50% drop in fluorescence of DNA-bound ethidium.; format: nucleic-acid assay; details: Bos taurus
Procedure, shortened: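 Ethidium displacement from calf thymus DNA in 10 mM Na2HPO4, 10 mM NaH2PO4, 1 mM EDTA, pH 7.0, containing 1.26 μM ethidium bromide and 1 μM CT-DNA. Drug added serially from ~5 mM DMSO stock; 20 °C; fluorescence excitation 546 nm, emission 595 nm. C50 = drug concentration lowering DNA-bound ethidium fluorescence by 50%, mean of three determinations.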

[5] = test system: DU-145; experiment: Percent growth of NCI cell line, prostate: DU-145 exposed for 48 hr at 10e-6 concentration; format: functional, Homo sapiens; procedure, shortened: as §1
[6] = test system: DU-145; experiment: Percent growth of NCI cell line, prostate: DU-145 exposed for 48 hr at 10e-8 concentration; format: functional, Homo sapiens; procedure, shortened: as §1
[7] = test system: HCT-15; experiment: Percent growth of NCI cell line, colon: HCT-15 exposed for 48 hr at 10e-4 concentration; format: functional, Homo sapiens; procedure, shortened: as §1
[8] = test system: HCT-15; experiment: Percent growth of NCI cell line, colon: HCT-15 exposed for 48 hr at 10e-6 concentration; format: functional, Homo sapiens; procedure, shortened: as §1
[9] = test system: HCT-15; experiment: Percent growth of NCI cell line, colon: HCT-15 exposed for 48 hr at 10e-8 concentration; format: functional, Homo sapiens; procedure, shortened: as §1
[10] = test system: HT-29; experiment: In vitro cytotoxic potency against HT-29 (human colon adenocarcinoma) cell line.; format: functional, cell-based
[11] = test system: LoVo; experiment: Cytotoxicity activity on LoVo/Dx human adenocarcinoma cell line after 144 hr of drug exposure; format: functional, cell-based
Procedure, shortened: (§2)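 LoVo (sensitive) and LoVo/Dx (resistant) human colon adenocarcinoma cells seeded at 2.5 × 10^5 cells/mL medium; drug solutions added to culture.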

[12] = test system: LoVo; experiment: Cytotoxicity activity on LoVo/Dx human adenocarcinoma cell line after 1 hr of drug exposure; format: functional, cell-based
Procedure, shortened: (§3)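 LoVo (sensitive) and LoVo/Dx (resistant) human colon adenocarcinoma cells seeded at 2.5 × 10^5 cells/mL medium; drug solutions added to culture. IC50 = drug concentration inhibiting cell growth by 50%, assays in triplicate.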

[13] = test system: LOX IMVI; experiment: (§4) Percent growth of NCI cell line, melanoma: LOX IMVI exposed for 48 hr at 10e-4 concentration; format: functional, Homo sapiens; procedure, shortened: as §1
[14] = test system: LOX IMVI; experiment: (§5) Percent growth of NCI cell line, melanoma: LOX IMVI exposed for 48 hr at 10e-6 concentration; format: functional, Homo sapiens; procedure, shortened: as §1
[15] = test system: LOX IMVI; experiment: Percent growth of NCI cell line, melanoma: LOX IMVI exposed for 48 hr at 10e-8 concentration; format: functional, Homo sapiens; procedure, shortened: as §1
[16] = test system: MCF7; experiment: Percent growth of NCI cell line, breast: MCF-7 exposed for 48 hr at 10e-4 concentration; format: functional, Homo sapiens; procedure, shortened: as §1
[17] = test system: MCF7; experiment: Percent growth of NCI cell line, breast: MCF-7 exposed for 48 hr at 10e-6 concentration; format: functional, Homo sapiens; procedure, shortened: as §1
[18] = test system: MCF7; experiment: Percent growth of NCI cell line, breast: MCF-7 exposed for 48 hr at 10e-8 concentration; format: functional, Homo sapiens; procedure, shortened: as §1
[19] = test system: LoVo; experiment: Cytotoxicity activity on LoVo human adenocarcinoma cell line after 144 hr of drug exposure; format: functional, cell-based; procedure, shortened: as §2
[20] = test system: LoVo; experiment: Cytotoxicity activity on LoVo human adenocarcinoma cell line after 1 hr of drug exposure; format: functional, cell-based; procedure, shortened: as §3
[21] = test system: NCI-H460; experiment: Percent growth of NCI cell line, lung-nsc: NCI-H460 exposed for 48 hr at 10e-4 concentration; format: functional, Homo sapiens; procedure, shortened: as §1
[22] = test system: NCI-H460; experiment: Percent growth of NCI cell line, lung-nsc: NCI-H460 exposed for 48 hr at 10e-6 concentration; format: functional, Homo sapiens; procedure, shortened: as §1
[23] = test system: NCI-H460; experiment: Percent growth of NCI cell line, lung-nsc: NCI-H460 exposed for 48 hr at 10e-8 concentration; format: functional, Homo sapiens; procedure, shortened: as §1
[24] = test system: OVCAR-4; experiment: Percent growth of NCI cell line, ovarian: OVCAR-4 exposed for 48 hr at 10e-4 concentration; format: functional, Homo sapiens; procedure, shortened: as §1
[25] = test system: OVCAR-4; experiment: Percent growth of NCI cell line, ovarian: OVCAR-4 exposed for 48 hr at 10e-6 concentration; format: functional, Homo sapiens; procedure, shortened: as §1
[26] = test system: OVCAR-4; experiment: Percent growth of NCI cell line, ovarian: OVCAR-4 exposed for 48 hr at 10e-8 concentration; format: functional, Homo sapiens; procedure, shortened: as §1
[27] = test system: SNB-19; experiment: Percent growth of NCI cell line, CNS: SNB-19 exposed for 48 hr at 10e-4 concentration; format: functional, Homo sapiens; procedure, shortened: as §1
[28] = test system: SNB-19; experiment: Percent growth of NCI cell line, CNS: SNB-19 exposed for 48 hr at 10e-6 concentration; format: functional, Homo sapiens; procedure, shortened: as §1
[29] = Percent growth of NCI cell line, leucemia K562 exposed for 48 hr at 10e-4 concentration; format: functional, Homo sapiens; procedure, shortened: as §1
[30] = Percent growth of NCI cell line, leucemia K562 exposed for 48 hr at 10e-6 concentration; format: functional, Homo sapiens; procedure, shortened: as §1
[31] = Percent growth of NCI cell line, leucemia K562 exposed for 48 hr at 10e-8 concentration; format: functional, Homo sapiens; procedure, shortened: as §1
[32] = test system: SNB-19; experiment: Percent growth of NCI cell line, CNS: SNB-19 exposed for 48 hr at 10e-8 concentration; format: functional, Homo sapiens; procedure, shortened: as §1
[33] = test system: DU-145; experiment: Percent growth of NCI cell line, prostate: DU-145 exposed for 48 hr at 10e-4 concentration; format: functional, Homo sapiens; procedure, shortened: as §1
[34] = as §4; format: functional, Homo sapiens; procedure, shortened: as §1
[35] = as §5; format: functional, Homo sapiens; procedure, shortened: as §1

Row | Compound | Growth [1] [%] | Growth [2] [%] | Growth [3] [%] | C50 [4] [µM] | Growth [5] [%] | Growth [6] [%] | Growth [7] [%] | Growth [8] [%] | Growth [9] [%] | IC50 [10] [nM] | IC50 [11] [nM] | IC50 [12] [nM] | Growth [15] [%] | Growth [16] [%] | Growth [17] [%] | Growth [18] [%] | IC50 [19] [nM] | IC50 [20] [nM] | Growth [21] [%] | Growth [22] [%] | other results
1 | CN(C)CCn1c(=O)c2ccc3c4c(nn3CCN(C)C)c3ccccc3n(c1=O)c24 | -90 | -42 | 27 | 0.0018 | -16 | 60 | -85 | -29 | 48 | 37 | 3.9 | 79 | 65 | -95 | -41 | 63 | 12 | 290 | -79 | -44 | Growth [13]: -93%; Growth [14]: -32%; Growth [23]: 30%; Growth [24]: -56%; Growth [25]: -36%; Growth [26]: 51%; Growth [27]: -41%; Growth [28]: -3%; Growth [29]: -67%; Growth [30]: -27%; Growth [31]: 61%; Growth [32]: 66%; Growth [33]: -37%
2 | CN(C)CCn1c(=O)c2ccc3c4c(nn3CCN(C)C)c3cc(O)ccc3n(c1=O)c24 | -82 | -11 | 43 | 0.056 | 0 | 71 | -68 | 21 | 85 | 39 | 170 | 80 | 63 | -64 | -17 | 60 | 11 | 220 | -74 | -23 | Growth [13]: -79%; Growth [14]: -48%; Growth [23]: 71%; Growth [24]: -60%; Growth [25]: -19%; Growth [26]: 70%; Growth [27]: -72%; Growth [28]: -1%; Growth [29]: -66%; Growth [30]: 7%; Growth [31]: 84%; Growth [32]: 65%; Growth [33]: -50%
3 | CN(C)CCn1c(=O)c2ccc3c4c(nn3CCN(C)C)c3cc(N)ccc3n(c1=O)c24 | -95 | -44 | 23 | 0.0009 | -11 | 59 | -75 | -25 | 54 | 3.7 | 16 | 550 | 47 | -65 | -6 | 62 | 0.52 | 130 | -64 | -28 | Growth [34]: -50%; Growth [35]: -28%; Growth [23]: 16%; Growth [24]: -51%; Growth [25]: -47%; Growth [26]: 55%; Growth [27]: -69%; Growth [28]: -14%; Growth [29]: -15%; Growth [30]: 7%; Growth [31]: 45%; Growth [32]: 43%; Growth [33]: -67%
